Our source for the IC50 values is ChEMBL document CHEMBL2385045, “Discovery of novel 4-(2-fluorophenoxy)quinoline derivatives bearing 4-oxo-1,4-dihydrocinnoline-3-carboxamide moiety as c-Met kinase inhibitors” (Bioorg Med Chem, 2013).

One assay relates to MKN-45. Nature of the assay: Cytotoxicity against c-Met-dependent human MKN45 cells assessed as growth inhibition after 72 hrs by MTT assay. The following applies: MKN-45, 72 h.
A further assay has as its system HT-29. Nature of the assay: Cytotoxicity against c-Met-dependent human HT-29 cells assessed as growth inhibition after 72 hrs by MTT assay. Conditions: HT-29, 72 h.
A further assay concerns A549. The assay can be described thus: Cytotoxicity against c-Met-dependent human A549 cells assessed as growth inhibition after 72 hrs by MTT assay. The following applies: A549, 72 h.
The nature of assay [1]: Cytotoxicity against c-Met-independent human H460 cells assessed as growth inhibition after 72 hrs by MTT assay. The following applies: NCI-H460, 72 h.
Assay [2] can be described thus: Cytotoxicity against c-Met-dependent human U87MG cells assessed as growth inhibition after 72 hrs by MTT assay. The following applies: U-87 MG. Format: functional, cell-based, U-87MG ATCC. The method in brief: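 Cells grown in MEM with 10% FBS. About 4×10³ cells/well were seeded and incubated 24 h at 37 °C, 5% CO₂, then exposed to compound for 72 h. MTT was added (terminal 5 µg/mL) for 4 h at 37 °C, and formazan was dissolved in DMSO. IC50 is the mean of three determinations.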

For the compound `COc1cc2c(Oc3ccc(NC(=O)c4nn(-c5ccccc5F)c5cc(F)ccc5c4=O)cc3F)ccnc2cc1OCCCN1CCCCC1`, the IC50 turned out to be 2790 nM with MKN-45, 5070 nM with HT-29, 3270 nM with A549 and 3280 nM in assay [1].

On to `COc1cc2c(Oc3ccc(NC(=O)c4nn(-c5ccc(C)cc5C)c5ccccc5c4=O)cc3F)ccnc2cc1OCCCN1CCCCC1`, for which the IC50 amounted to 1850 nM with MKN-45, 3560 nM in the assay on HT-29, 1280 nM with A549 and 1570 nM in assay [1].

For `COc1cc2c(Oc3ccc(NC(=O)c4nn(-c5ccccc5Cl)c5cc(F)ccc5c4=O)cc3F)ccnc2cc1OCCCN1CCC(C)CC1`, the IC50 was 1560 nM in the assay with MKN-45, 1370 nM with HT-29, 1050 nM in the assay with A549 and 1250 nM in assay [1].

On to `COc1cc2c(Oc3ccc(NC(=O)c4nn(-c5ccccc5F)c5cc(F)ccc5c4=O)cc3F)ccnc2cc1OCCCN1CCOCC1`, for which the IC50 in the assay on MKN-45 is 1540 nM; with HT-29, 2950 nM; with A549, 2040 nM; in assay [1], 2250 nM.

With `COc1cc2c(Oc3ccc(NC(=O)c4nn(-c5ccc(Cl)cc5Cl)c5ccccc5c4=O)cc3F)ccnc2cc1OCCCN1CCCCC1`, the IC50 with MKN-45 was found to be 590 nM; with HT-29 it was 990 nM; in the assay with A549 it was 470 nM; in assay [1], 1030 nM.

With `COc1cc2c(Oc3ccc(NC(=O)c4nn(-c5ccccc5Br)c5ccccc5c4=O)cc3F)ccnc2cc1OCCCN1CCC(C)CC1`, the IC50 in assay [2] turned out to be 2160 nM; in the assay with MKN-45, 280 nM; in the assay on HT-29, 1340 nM; with A549, 350 nM; in assay [1], 830 nM.

Turning to `COc1cc2c(Oc3ccc(NC(=O)c4nn(-c5ccc(C)cc5)c5ccccc5c4=O)cc3F)ccnc2cc1OCCCN1CCOCC1`, the half-maximal inhibitory concentration (IC50) in assay [2] was found to be 1970 nM; in the assay on MKN-45 it was 680 nM; with HT-29, 3200 nM; in the assay on A549, 1100 nM; in assay [1], 2100 nM.

`COc1cc2c(Oc3ccc(NC(=O)c4nn(-c5c(Cl)cccc5Cl)c5ccccc5c4=O)cc3F)ccnc2cc1OCCCN1CCCCC1`: the IC50 in assay [2] was 1360 nM; in the assay on MKN-45, 390 nM; in the assay with HT-29, 1150 nM; in the assay with A549, 410 nM; in assay [1], 770 nM.

In the case of `COc1cc2c(Oc3ccc(NC(=O)c4nn(-c5cc(C)ccc5C)c5ccccc5c4=O)cc3F)ccnc2cc1OCCCN1CCOCC1`, the IC50 amounted to 1360 nM in assay [2]; 30 nM in the assay with MKN-45; 1150 nM in the assay on HT-29; 750 nM in the assay on A549; 590 nM in assay [1].

With `COc1cc2c(Oc3ccc(NC(=O)c4nn(-c5ccccc5OC(F)(F)F)c5ccccc5c4=O)cc3F)ccnc2cc1OCCCN1CCOCC1`, the 50% inhibitory concentration (IC50) is 1040 nM in assay [2]; 760 nM with MKN-45; 1120 nM with HT-29; 480 nM in the assay with A549; 620 nM in assay [1].

`COc1cc2c(Oc3ccc(NC(=O)c4nn(-c5ccc(F)cc5Br)c5ccccc5c4=O)cc3F)ccnc2cc1OCCCN1CCCC1`: the IC50 in the assay with MKN-45 is 1720 nM; in the assay on HT-29 it was 2910 nM; with A549, 1030 nM; in assay [1], 3650 nM.

As to `COc1cc2c(Oc3ccc(NC(=O)c4nn(-c5ccccc5Cl)c5cc(F)ccc5c4=O)cc3F)ccnc2cc1OCCCN1CCCCC1`, the IC50 in the assay with MKN-45 was 1620 nM; with HT-29, 2470 nM; in the assay on A549, 1820 nM; in assay [1] it was 1510 nM.

On to `COc1cc2c(Oc3ccc(NC(=O)c4nn(-c5cc(C)ccc5C)c5ccccc5c4=O)cc3F)ccnc2cc1OCCCN1CCCC1`, for which the IC50 turned out to be 2470 nM in assay [2]; 420 nM in the assay with MKN-45; 3050 nM with HT-29; 1150 nM with A549; 2030 nM in assay [1].

On to `COc1cc2c(Oc3ccc(NC(=O)c4nn(-c5ccc(C)cc5)c5ccccc5c4=O)cc3F)ccnc2cc1OCCCN1CCC(C)CC1`, for which the IC50 with MKN-45 stood at 1220 nM; in the assay with HT-29, 2850 nM; with A549, 1050 nM; in assay [1] it was 1990 nM.
